Source: ChEMBL document CHEMBL1926655, “Electron-donating para-methoxy converts a benzamide-isoquinoline derivative into a highly Sigma-2 receptor selective ligand” (Bioorg Med Chem, 2011)
Activity calls are given as the source filed them. The rule behind the calls is not given here.

Legend:
[1] = species on record: Rattus norvegicus; test: Selectivity ratio of Ki for rat sigma 1 receptor to Ki for rat sigma 2 receptor
Summary of the method: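 Ratio of Ki values from rat liver membrane competition binding: σ1 with 10 nM [³H]-(+)-pentazocine, σ2 with 10 nM [³H]-DTG plus 100 nM (+)-pentazocine; 1.5 h at 32°C, filtration and scintillation counting, Ki by Cheng-Prusoff.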

[2] = molecular target: Sigma non-opioid intracellular receptor 1 (Rattus norvegicus, UniProt Q9R0C9); test: Displacement of (+)-[3H]pentazocine from sigma 1 receptor in rat liver membrane after 1.5 hrs by scintillation counting; type: cell membranes
Summary of the method: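 Rat liver membranes (~50 μg total protein per reaction) incubated with 10 nM [³H]-(+)-pentazocine and serial dilutions of compound (stocks in DMSO) for 1.5 h at 32°C. […] Filtered through polyethyleneimine-pretreated GF/B filters, bound radioactivity counted by liquid scintillation. One-site competition fit, Ki by Cheng-Prusoff.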

[3] = Displacement of [3H]ditolylguanidine from sigma 2 receptor in rat liver membrane after 1.5 hrs by scintillation counting in presence of sigma 1 blocker (+)-pentazocine; type: cell membranes
Summary of the method: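 Rat liver membranes (~50 μg total protein per reaction) in 50 mM Tris-HCl pH 8.0 with 10 nM [³H]-DTG plus 100 nM cold (+)-pentazocine to mask σ1 sites. […] Filtration on PEI-pretreated GF/B, scintillation counting, one-site competition fit, Ki via Cheng-Prusoff.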

[4] = system: RT-4; test: Displacement of [125I]IAF from sigma 2 receptor in human RT4 cells at 10 uM after 30 mins preincubation by photoaffinity labeling experiment; type: cell-based
Summary of the method: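 Fresh membranes from sonicated RT4 human bladder papilloma cells (200 μg protein per reaction) preincubated with compound in 50 mM Tris pH 7.4, 30 min, 32°C. Then 1 nM [¹²⁵I]-IAF (final 1% ethyl acetate) added for 30 min at 32°C, photoactivated 6 sec with mercury lamp, quenched in SDS/β-mercaptoethanol sample buffer; labeled receptor bands examined.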

Chain of Sigma non-opioid intracellular receptor 1 (Q9R0C9 whole entry): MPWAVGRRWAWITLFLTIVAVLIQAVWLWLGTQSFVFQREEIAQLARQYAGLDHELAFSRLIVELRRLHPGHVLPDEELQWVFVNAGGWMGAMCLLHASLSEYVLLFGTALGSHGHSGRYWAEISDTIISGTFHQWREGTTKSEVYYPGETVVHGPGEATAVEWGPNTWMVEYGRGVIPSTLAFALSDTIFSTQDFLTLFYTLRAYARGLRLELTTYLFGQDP

| Ratio Ki [1] | Ki [2] [µM] | Ki [3] [µM] | SMILES | Activity [4] |
| --- | --- | --- | --- | --- |
| 0.096 | 14.7 | 152 | COc1cc2c(cc1OC)CN(CCCCNC(=O)c1ccc([N+](=O)[O-])cc1)CC2 | – |
| 86.2 | 74.7 | 0.867 | COc1c(I)ccc(C(=O)NCCCCN2CCc3ccc([N+](=O)[O-])cc3C2)c1O | – |
| – | > 10000 | 5.29 | COc1cc2c(cc1OC)CN(CCCCNC(=O)c1ccccc1)CC2 | – |
| 2.8 | 11.2 | 4 | COc1cccc(C(=O)NCCCCN2CCc3ccc([N+](=O)[O-])cc3C2)c1O | – |
| 0.61 | 7.87 | 12.9 | COc1cccc(C(=O)NCCCCN2CCc3ccc([N+](=O)[O-])cc3C2)c1OC | inactive |
| – | 1210 | > 10000 | COc1cc2c(cc1OC)CN(CCCCNC(=O)c1cccc([N+](=O)[O-])c1)CC2 | – |
| 385 | 10.3 | 0.0268 | COc1ccc(C(=O)NCCCCN2CCc3ccc([N+](=O)[O-])cc3C2)c(OC)c1OC | – |
| 48.4 | 67.8 | 1.4 | COc1cc2c(cc1OC)CN(CCCCNC(=O)c1cccc(OC)c1O)CC2 | – |
| – | – | – | O=C(CCCN1CCC(O)(c2ccc(Cl)cc2)CC1)c1ccc(F)cc1 | Active |
| 4.12 | 0.0875 | 0.0213 | O=C1c2ccccc2C(=O)N1CCCCN1CCc2ccc([N+](=O)[O-])cc2C1 | Active |
